KCNQ1 pot – potentiators or activators of human KCNQ1 potassium channel; P51787; CHO-K1 KCNQ1, thallium flux FluxOR fluorescence; hits give high values; B-score at 10 µM; 0.35% of 310,000 active;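 active means fluorescence ratio B-score, a plate-corrected score, at least three library SD, with initial intensity B-score within 5 SD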
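Doses: Single concentration per compound, DMSO matched to controls | Test system: KCNQ1-transfected CHO-K1 cells | Timing: 90 min dye loading and 20 min compound exposure, both at room temperature | Measured by: Kinetic FluxOR thallium fluorescence, 10-s 1-Hz baseline, 110-s post-stimulus read | Medium: Assay buffer with matched DMSO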
KCNK3 inh – human KCNK3 channel inhibition, primary screen. O14649. CHO-KCNK3 thallium flux, FluxOR fluorescence; hits give low values. B-score at 10 µM. 0.84% of 340,000 active. AID 602410;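 active means B-score under library mean minus 4 SD, starting fluorescence ratio at most library mean plus 5 SD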;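 further: more negative B-score means stronger inhibition of thallium flux through KCNK3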
PHOSPHO1 block – inhibitors of human PHOSPHO1 phosphatase | Q8TCT1 | recombinant PHOSPHO1, absorbance phosphatase assay | inhibition, % at 13.3 µM | 1.1% of 290,000 active; in the data active means inhibition above about 60%
KCNK9 inh – inhibitors of human KCNK9 two-pore domain potassium channel; AID 488922; 1.2% of 310,000 active; B-score at 10 µM; HEK293 KCNK9, FluxOR thallium flux fluorescence; hits give low values;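 active means ratio B-score over 3 SD below the library mean, with starting fluorescence within 5 SD of its mean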;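 further: negative B-score means less thallium flux so channel inhibition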
KCNQ1 inh – inhibitors of human KCNQ1 potassium channel; CHO-K1 KCNQ1, FluxOR thallium flux fluorescence; hits give high values; B-score at 10 µM; 1.3% of 310,000 active; AID 2642;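 active means compounds whose thallium flux B-score, printed positive for inhibition, exceeds three library SD while starting fluorescence stays within three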;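 further: channel opened by potassium depolarization with thallium stimulus after 20 min compound exposure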
hERG protect – hERG (human) protection from proarrhythmic block | CHO-hERG, FluxOR thallium flux, dofetilide IC70 present | 0.51% of 310,000 active | activation (rescue from dofetilide block), less the hit threshold, % at 10 µM;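 active means activation above the mean of controls blocked by dofetilide plus 5 SD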;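 further: thallium influx through hERG after potassium depolarization seen as dye fluorescence rise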
* hit, by the source's call; i = inactive; / = no result shown. An excerpt weighted towards active compounds, which were near 4% of everything screened.

SMILES	KCNQ1 pot	KCNK3 inh	PHOSPHO1 block	KCNK9 inh	KCNQ1 inh	hERG protect
COc1ccc(OCc2nn3c(Cn4cnc5ccccc54)nnc3s2)cc1	i	i	81*	i	i	-16
CCN1CCc2c(OCC(=O)Nc3ccc(C)cc3)cccc2C1=O	i	i	62*	i	i	-9
CC(=O)Nc1ccc(S(=O)(=O)NCCC(=O)NCCOc2ccccc2)cc1	/	i	/	/	/	/
CS(=O)(=O)N(CC(=O)N1CCOCC1)c1cc(C(F)(F)F)ccc1Cl	i	i	14	i	i	7.3*
Cc1cc(C(=O)Nc2ccccc2Cc2ccccc2)no1	i	i	66*	i	i	-14
O=C(Cn1c(=O)cnc2ccccc21)Nc1ccccc1N1CCOCC1	i	i	23	i	i	-3
COCCCn1c(SCC(=O)NC2CCCCC2)nnc1-c1ccco1	i	i	40	i	i	-11
CNc1ccccc1NC(=O)C1CCCN1C(=O)OCc1ccccc1 (centres undefined)	i	i	-10	i	i	-8
C=CCn1c(Cc2cccs2)nnc1SCC(=O)c1cccc(Br)c1	i	i	68*	i	i	-17
Cc1ccc(-n2c(SCc3cn4ccsc4n3)nc3ccccc3c2=O)cc1	i	i	-42	i	7*	-12
CCC(C(=O)c1ccccc1)N(C(=O)c1ccccc1Cl)N1C(=O)C2C3C=CC(C3)C2C1=O (centres undefined)	i	i	-6	i	i	-11
CN1C(=O)/C(=C\c2ccccc2OCc2ccccc2)SC1=S	i	i	26	i	i	0
Brc1ccc(OCCCN2CCOCC2)cc1	i	i	12	i	i	0
COc1ccc(S(=O)(=O)N2CCN(C(=O)c3ccc([N+](=O)[O-])o3)CC2)cc1	i	i	32	i	i	-5
Cc1ccc(C)c(N2CCN(C(=O)C3CCN(c4nnc(N5CCCC5=O)s4)CC3)CC2)c1	i	i	15	i	i	-8
O=C(Nc1nc2c(s1)CCCC2)c1cccnc1	i	i	-17	i	i	-12
Cc1cn2c(-c3ccc(Cl)cc3)nnc2s1	i	i	10	i	i	-7
O=Nc1ccc(NOC(=O)c2ccccc2Br)cc1	i	i	-6	i	i	-10
O=C(NCc1ccco1)C(=S)N1CCCCC1	i	i	16	i	i	-9
S=c1[nH]ncc2ccccc12	i	i	67*	i	i	-4
Cc1ccc(Nc2nc(CSc3nnc(-c4ccccc4)n3C)cs2)cc1	i	i	12	i	i	-10
CC1=Nn2c(nnc2-c2ccccc2Cl)SC1	i	i	74*	i	i	-5
O=C(NC(=S)Nc1ccccc1Cl)c1ccco1	14*	i	-22	i	i	12*
O=C(NCC1CC1)c1onc(CSc2ccc(F)cc2)c1C(=O)NCC1CC1	i	i	/	i	i	-3
COc1cccc(C(c2nnnn2Cc2ccco2)N2CCN(c3cccc(C)c3C)CC2)c1OC (centres undefined)	i	i	15	-6.8*	6*	-6
SMILES	KCNQ1 pot	KCNK3 inh	PHOSPHO1 block	KCNK9 inh	KCNQ1 inh	hERG protect
O=C1C(SCCO)=C(SCCO)C(=O)c2ccccc21	/	-15*	/	/	/	/
COc1cccc(C2(O)CCN(C(=O)C3CCC3)CC2)c1	i	i	16	i	i	4.8*
O=C(c1cc2c(s1)CCCC2)N1CCN(S(=O)(=O)c2ccccc2C(F)(F)F)CC1	i	i	-7	i	i	-7
Cn1c(=O)c2c(nc(N/N=C/c3ccc(OC(=O)c4ccco4)cc3)n2Cc2ccccc2Cl)n(C)c1=O	i	i	-9	i	7*	-6
CCOc1ccc(Nc2nc3c(C)cccc3cc2C#N)cc1	i	i	3	i	i	-9
Cc1ccc(Cn2ncc3c(NN)ncnc32)cc1	15*	i	28	i	i	-5
CCOc1ccc(-n2cnnn2)cc1S(=O)(=O)N1CCCCC1	i	i	-11	i	i	-6
